Values joined by “and” are separate entries in the source; they are usually repeats but may differ in a detail not shown here. Equal values may be shown once.
Tested on: U2OS
Assay: Multiplex assay against U2OS
Assay type: toxicity, cell-based
Settings: human
In short: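 Phenotypes for tubulin, mitochondrial mass and membrane permeability are expressed as per cents of healthy-nucleus cells. Cells were stained live at seeding with Hoechst33342, BioTracker Green Microtubule Cytoskeleton Dye, MitoTracker Red and Annexin V Alexa Fluor 680, then imaged after compound addition on a CQ1 microscope at 37°C and 5% CO2. Machine-learning gating in CellPathfinder separated Hoechst high-intensity objects from normal cells, divided normal cells by nuclear state (healthy, pyknosed, fragmented) and divided pyknosed cells into mitotic or apoptotic.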

[1] = 12 h, 1 µM, compound concentration 1 uM
[2] = 12 h, 10 µM, compound concentration 10 uM
[3] = 24 h, 1 µM, compound concentration 1 uM
[4] = 24 h, 10 µM, compound concentration 10 uM
[5] = 48 h, 1 µM, compound concentration 1 uM
[6] = 48 h, 10 µM, compound concentration 10 uM

Cl.c1ccc2c(c1)CCC[C@H]2Nc1nc2ccccc2[nH]1
Population Apoptotic (%) [1]: 51.52% and 50%
Population Fragmented Nuclei (%) [1]: 1.35% and 1.11%
Population Healthy Nuclei (%) [1]: 89.73% and 86.67%
Population Hoechst High Intensity Objects (%) [1]: 0%
Population Membrane Permeable-Phenotype (%) [1]: 0.9% and 4.49%
Population Mitochondria Different-Phenotype (%) [1]: 0% and 8.33%
Population Mitotic Cells (%) [1]: 48.48% and 50%
Population Normal (%) [1]: 100%
Population Pyknosed Nuclei (%) [1]: 8.92% and 12.22%
Population Tubulin-Different-Phenotype (%) [1]: 0.9% and 0.64%
Total Cell Count [1]: 370 and 180
Population Apoptotic (%) [2]: 34.15% and 18.18%
Population Fragmented Nuclei (%) [2]: 1.73% and 1.16%
Population Healthy Nuclei (%) [2]: 88.15% and 86.13%
Population Hoechst High Intensity Objects (%) [2]: 0%
Population Membrane Permeable-Phenotype (%) [2]: 1.96% and 2.01%
Population Mitotic Cells (%) [2]: 65.85% and 81.82%
Population Normal (%) [2]: 100%
Population Pyknosed Nuclei (%) [2]: 10.12% and 12.72%
Population Tubulin-Different-Phenotype (%) [2]: 1.96% and 2.01%
Total Cell Count [2]: 405 and 173
Population Apoptotic (%) [3]: 36.36% and 51.52%
Population Fragmented Nuclei (%) [3]: 1.17% and 2.47%
Population Healthy Nuclei (%) [3]: 92.41% and 83.95%
Population Hoechst High Intensity Objects (%) [3]: 0.19% and 0%
Population Membrane Permeable-Phenotype (%) [3]: 0.42% and 2.94%
Population Mitochondria Different-Phenotype (%) [3]: 0.21% and 7.35%
Population Mitotic Cells (%) [3]: 63.64% and 48.48%
Population Normal (%) [3]: 99.81% and 100%
Population Pyknosed Nuclei (%) [3]: 6.42% and 13.58%
Population Tubulin-Different-Phenotype (%) [3]: 0.21% and 1.47%
Total Cell Count [3]: 515 and 243
Population Apoptotic (%) [4]: 40% and 51.85%
Population Fragmented Nuclei (%) [4]: 2.23% and 2.74%
Population Healthy Nuclei (%) [4]: 89.41% and 84.93%
Population Hoechst High Intensity Objects (%) [4]: 0%
Population Membrane Permeable-Phenotype (%) [4]: 1.87% and 2.69%
Population Mitochondria Different-Phenotype (%) [4]: 0.42% and 8.06%
Population Mitotic Cells (%) [4]: 60% and 48.15%
Population Normal (%) [4]: 100%
Population Pyknosed Nuclei (%) [4]: 8.36% and 12.33%
Population Tubulin-Different-Phenotype (%) [4]: 1.87% and 1.08%
Total Cell Count [4]: 538 and 219
Population Apoptotic (%) [5]: 36.59% and 47.06%
Population Fragmented Nuclei (%) [5]: 3.12% and 2.18%
Population Healthy Nuclei (%) [5]: 88.61% and 85.44%
Population Hoechst High Intensity Objects (%) [5]: 0%
Population Membrane Permeable-Phenotype (%) [5]: 0.46% and 2.27%
Population Mitochondria Different-Phenotype (%) [5]: 0.11% and 6.25%
Population Mitotic Cells (%) [5]: 63.41% and 52.94%
Population Normal (%) [5]: 100%
Population Pyknosed Nuclei (%) [5]: 8.27% and 12.38%
Population Tubulin-Different-Phenotype (%) [5]: 0.57% and 0.85%
Total Cell Count [5]: 992 and 412
Population Apoptotic (%) [6]: 41.57% and 48.08%
Population Fragmented Nuclei (%) [6]: 2.25% and 2.98%
Population Healthy Nuclei (%) [6]: 88.65% and 82.93%
Population Hoechst High Intensity Objects (%) [6]: 0% and 0.27%
Population Membrane Permeable-Phenotype (%) [6]: 1.5% and 3.92%
Population Mitochondria Different-Phenotype (%) [6]: 0% and 3.92%
Population Mitotic Cells (%) [6]: 58.43% and 51.92%
Population Normal (%) [6]: 100% and 99.73%
Population Pyknosed Nuclei (%) [6]: 9.1% and 14.09%
Population Tubulin-Different-Phenotype (%) [6]: 1.5% and 2.61%
Total Cell Count [6]: 978 and 370

CN(C)CCOc1ccc(/C(=C(/CCCO)c2ccccc2)c2ccc(O)cc2)cc1
Population Apoptotic (%) [1]: 43.75% and 21.88%
Population Fragmented Nuclei (%) [1]: 1.53% and 1.8%
Population Healthy Nuclei (%) [1]: 90.31% and 79.04%
Population Hoechst High Intensity Objects (%) [1]: 0%
Population Membrane Permeable-Phenotype (%) [1]: 2.26% and 4.55%
Population Mitotic Cells (%) [1]: 56.25% and 78.12%
Population Normal (%) [1]: 100%
Population Pyknosed Nuclei (%) [1]: 8.16% and 19.16%
Population Tubulin-Different-Phenotype (%) [1]: 2.54% and 2.27%
Total Cell Count [1]: 392 and 167
Population Apoptotic (%) [2]: 30.43% and 23.08%
Population Fragmented Nuclei (%) [2]: 2.02% and 2.16%
Population Healthy Nuclei (%) [2]: 71.39% and 69.78%
Population Hoechst High Intensity Objects (%) [2]: 0%
Population Membrane Permeable-Phenotype (%) [2]: 13.77% and 36.08%
Population Mitotic Cells (%) [2]: 69.57% and 76.92%
Population Normal (%) [2]: 100%
Population Pyknosed Nuclei (%) [2]: 26.59% and 28.06%
Population Tubulin-Different-Phenotype (%) [2]: 60.73% and 38.14%
Total Cell Count [2]: 346 and 139
Population Apoptotic (%) [3]: 35.85% and 30.56%
Population Fragmented Nuclei (%) [3]: 0.75% and 3.24%
Population Healthy Nuclei (%) [3]: 89.35% and 80.09%
Population Hoechst High Intensity Objects (%) [3]: 0%
Population Membrane Permeable-Phenotype (%) [3]: 0.63% and 4.05%
Population Mitotic Cells (%) [3]: 64.15% and 69.44%
Population Normal (%) [3]: 100%
Population Pyknosed Nuclei (%) [3]: 9.91% and 16.67%
Population Tubulin-Different-Phenotype (%) [3]: 1.67% and 1.16%
Total Cell Count [3]: 535 and 216
Population Apoptotic (%) [4]: 44.63% and 34.25%
Population Fragmented Nuclei (%) [4]: 2.92% and 1.89%
Population Healthy Nuclei (%) [4]: 67.64% and 52.2%
Population Hoechst High Intensity Objects (%) [4]: 0%
Population Membrane Permeable-Phenotype (%) [4]: 12.23% and 26.51%
Population Mitotic Cells (%) [4]: 55.37% and 65.75%
Population Normal (%) [4]: 100%
Population Pyknosed Nuclei (%) [4]: 29.44% and 45.91%
Population Tubulin-Different-Phenotype (%) [4]: 51.08% and 46.99%
Total Cell Count [4]: 411 and 159
Population Apoptotic (%) [5]: 42.71% and 56.25%
Population Fragmented Nuclei (%) [5]: 2% and 2.61%
Population Healthy Nuclei (%) [5]: 87.88% and 81.7%
Population Hoechst High Intensity Objects (%) [5]: 0.11% and 0%
Population Membrane Permeable-Phenotype (%) [5]: 1.2% and 2%
Population Mitotic Cells (%) [5]: 57.29% and 43.75%
Population Normal (%) [5]: 99.89% and 100%
Population Pyknosed Nuclei (%) [5]: 10.12% and 15.69%
Population Tubulin-Different-Phenotype (%) [5]: 2.28% and 1.6%
Population Apoptotic (%) [6]: 54.89% and 66.67%
Population Fragmented Nuclei (%) [6]: 4.64% and 2.86%
Population Healthy Nuclei (%) [6]: 74.08% and 49.14%
Population Hoechst High Intensity Objects (%) [6]: 0%
Population Mitotic Cells (%) [6]: 45.11% and 33.33%
Population Normal (%) [6]: 100%
Population Pyknosed Nuclei (%) [6]: 21.28% and 48%
Population Tubulin-Different-Phenotype (%) [6]: 26.13% and 55.81%

CCC(=O)OCC(=O)[C@@]1(OC(=O)CC)[C@@H](C)C[C@H]2[C@@H]3CCC4=CC(=O)C=C[C@]4(C)[C@@]3(Cl)[C@@H](O)C[C@@]21C [BECLOMETHASONE DIPROPIONATE]
Population Apoptotic (%) [1]: 84% and 71%
Population Fragmented Nuclei (%) [1]: 23% and 18%
Population Healthy Nuclei (%) [1]: 64% and 75%
Population Hoechst High Intensity Objects (%) [1]: 1% and 0%
Population Membrane Permeable-Phenotype (%) [1]: 11% and 13%
Population Mitochondria Different-Phenotype (%) [1]: 4% and 8%
Population Mitotic Cells (%) [1]: 15% and 28%
Population Normal (%) [1]: 98% and 99%
Population Pyknosed Nuclei (%) [1]: 12% and 6%
Population Tubulin-Different-Phenotype (%) [1]: 6% and 4%
Total Cell Count [1]: 160 and 111
Population Apoptotic (%) [2]: 65% and 68%
Population Healthy Nuclei (%) [2]: 40% and 69%
Population Hoechst High Intensity Objects (%) [2]: 4%
Population Membrane Permeable-Phenotype (%) [2]: 67% and 48%
Population Mitochondria Different-Phenotype (%) [2]: 73% and 97%
Population Mitotic Cells (%) [2]: 34% and 31%
Population Normal (%) [2]: 95%
Population Pyknosed Nuclei (%) [2]: 17% and 18%
Population Tubulin-Different-Phenotype (%) [2]: 80% and 97%
Total Cell Count [2]: 176 and 109
Population Apoptotic (%) [3]: 78% and 87%
Population Fragmented Nuclei (%) [3]: 21% and 15%
Population Healthy Nuclei (%) [3]: 67% and 71%
Population Hoechst High Intensity Objects (%) [3]: 2% and 0%
Population Membrane Permeable-Phenotype (%) [3]: 2% and 6%
Population Mitochondria Different-Phenotype (%) [3]: 4% and 5%
Population Mitotic Cells (%) [3]: 21% and 12%
Population Normal (%) [3]: 97% and 99%
Population Pyknosed Nuclei (%) [3]: 10% and 13%
Population Tubulin-Different-Phenotype (%) [3]: 1% and 3%
Total Cell Count [3]: 217 and 123
Population Apoptotic (%) [4]: 74% and 64%
Population Fragmented Nuclei (%) [4]: 35% and 12%
Population Healthy Nuclei (%) [4]: 45% and 69%
Population Hoechst High Intensity Objects (%) [4]: 3% and 9%
Population Membrane Permeable-Phenotype (%) [4]: 40% and 43%
Population Mitochondria Different-Phenotype (%) [4]: 72% and 86%
Population Mitotic Cells (%) [4]: 25% and 35%
Population Normal (%) [4]: 96% and 90%
Population Pyknosed Nuclei (%) [4]: 18% and 17%
Population Tubulin-Different-Phenotype (%) [4]: 66% and 76%
Total Cell Count [4]: 174 and 106
Population Apoptotic (%) [5]: 91% and 85%
Population Fragmented Nuclei (%) [5]: 22% and 10%
Population Healthy Nuclei (%) [5]: 68% and 75%
Population Hoechst High Intensity Objects (%) [5]: 2%
Population Membrane Permeable-Phenotype (%) [5]: 5% and 8%
Population Mitochondria Different-Phenotype (%) [5]: 2% and 5%
Population Mitotic Cells (%) [5]: 8% and 14%
Population Normal (%) [5]: 97%
Population Pyknosed Nuclei (%) [5]: 9% and 14%
Population Tubulin-Different-Phenotype (%) [5]: 2% and 3%
Total Cell Count [5]: 268 and 152
Population Apoptotic (%) [6]: 80% and 70%
Population Fragmented Nuclei (%) [6]: 36% and 21%
Population Healthy Nuclei (%) [6]: 47% and 65%
Population Hoechst High Intensity Objects (%) [6]: 4% and 6%
Population Membrane Permeable-Phenotype (%) [6]: 20% and 16%
Population Mitochondria Different-Phenotype (%) [6]: 26% and 36%
Population Mitotic Cells (%) [6]: 20% and 29%
Population Normal (%) [6]: 95% and 93%
Population Pyknosed Nuclei (%) [6]: 15% and 13%
Population Tubulin-Different-Phenotype (%) [6]: 14% and 10%
Total Cell Count [6]: 199 and 131
